Test results published in PubChem BioAssay AID624467 (The Scripps Research Institute Molecular Screening Center, 2012).
The campaign covered roughly 360,000 compounds. About 3,600 (1%) were called active.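 How the source made its calls: active means activation above the mean activation of all test compounds in the run plus 3 SD (cut at about 38% in these data); inactive means the rest.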 The entries come from a sample that favours actives as a whole.

The compounds below were run against Trace amine-associated receptor 1 (Homo sapiens) (UniProt Q96RJ0) (assay: activators of TAAR1 calcium mobilization – Fluo-8 calcium fluorescence, CHO RD-HGA16 cells, primary screen (AID 624467)). Settings: CHO RD-HGA16 TAAR1, Fluo-8 calcium fluorescence; at 3 µM; hits give high values; vehicle wells 0%, saturating PEA agonist 100%.
Summary of the method: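 Test system: RD-HGA16 (CHO) cells co-expressing Gα16 and hTAAR1 / Benchmarks: DMSO vehicle as 0%, PEA at EC100 as 100% / Repeats: no replicates (n 1) / Measure: % activation from peak over basal fluorescence ratio, DMSO-to-PEA scaled / Timing: 17-24 h plating, Fluo-8 75 min 37 °C, 30 min RT / Technique: kinetic Fluo-8 calcium fluorescence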

Sequence of Trace amine-associated receptor 1 (Homo sapiens) (Q96RJ0 whole entry, looked up): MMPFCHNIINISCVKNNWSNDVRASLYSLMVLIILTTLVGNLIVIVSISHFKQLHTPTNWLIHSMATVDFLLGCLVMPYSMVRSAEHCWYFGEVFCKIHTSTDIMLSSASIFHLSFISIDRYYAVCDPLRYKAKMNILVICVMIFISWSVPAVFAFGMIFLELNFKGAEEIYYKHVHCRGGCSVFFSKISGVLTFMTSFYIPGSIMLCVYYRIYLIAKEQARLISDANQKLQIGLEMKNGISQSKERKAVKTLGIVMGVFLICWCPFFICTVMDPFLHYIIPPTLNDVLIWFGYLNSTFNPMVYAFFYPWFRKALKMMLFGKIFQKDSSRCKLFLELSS

Q: For `O=C(CCC(=O)n1ncc2ccccc21)NCc1ccccc1Cl`, which activation is on record?
A: 0.3% (inactive)

Q: `CCCCCc1c(-c2ccc(OC)c(OC)c2)ncn1CCc1ccccc1OC` was tested. Which activation did it give?
A: 60.6% (active)

Q: How did the activation turn out when `COc1ccc(OC)c(C(C)NC(=S)Nc2ccc(S(=O)(=O)Nc3ncccn3)cc2)c1` (centres undefined) was run?
A: 1.66% (inactive)

Q: How did the activation turn out when `COCCNC(=O)c1cc2c(Br)ccc(Br)c2nc1N` was run?
A: 0.74% (inactive)

Q: For `Cc1ccc(OC(=O)c2cncc(Br)c2)c(C)c1`, which activation is on record?
A: 6.31% (inactive)

Q: For `COC(=O)Cc1nnn2c1[C@H](C)[C@H](c1ccccc1Br)OCC2`, which activation is on record?
A: 2.69% (inactive)

Q: Which activation does the source give for `COc1ccccc1Cc1c(-c2ccc(Cl)cc2)nc2ccc(Cl)cn12` here?
A: -1.69% (inactive)

Q: With `COc1ccc(Cn2c(-c3ccc(Cl)cc3)c[n+]3ccccc23)cc1` as the compound, how does the activation read?
A: 12.9% (inactive)

Q: With `N#Cc1ccc(-c2nc3cc(C#N)c(C#N)cc3nc2-c2ccccc2)cc1C#N` as the compound, how does the activation read?
A: 2.52% (inactive)

Q: `Cc1cc(C)c2cc(C#N)c(N3CCNCC3)nc2c1` was tested. Which activation did it give?
A: 69.6% (active)

Q: Which activation does the source give for `COc1ccc2c(c1)SC(C)CC2=O` (centres undefined) here?
A: 5.89% (inactive)

Q: How did the activation turn out when `CC(NC(=O)c1cc(-c2ccccc2)on1)c1ccccc1` (centres undefined) was run?
A: 52% (active)

Q: `Cc1ccn2c(=O)c(C(=O)NCCC3=CCCCC3)c(O)nc2c1` was tested. Which activation did it give?
A: 75.2% (active)

Q: `S=C(NCCc1ccccc1)N1CCn2cccc2C1c1ccncc1` (centres undefined) was tested. Which activation did it give?
A: 96.1% (active)

Q: `C=CC1=CCN(S(=O)(=O)C(C)(C)C)[C@@H]1CCO` was tested. Which activation did it give?
A: 3.56% (inactive)

Q: Which activation does the source give for `COc1cc(NC(=O)c2ccc(-c3csc(C)n3)cc2)c(OC)cc1Cl` here?
A: 3.15% (inactive)

Q: How did the activation turn out when `O=C(Cn1cnc2c(cnn2-c2ccc(F)cc2)c1=O)NCCc1ccccc1` was run?
A: -0.7% (inactive)

Q: `CC(C)[C@H](NC(=O)N1CCn2c1nc1ccccc12)C(=O)NC1CC1` was tested. Which activation did it give?
A: 1.88% (inactive)

Q: Which activation does the source give for `FC(F)(F)c1ccc(-n2cn[nH]c2=S)cc1` here?
A: 0.73% (inactive)

Q: For `O=C1CC(C(F)(F)C(F)(F)C(F)(F)C(F)(F)F)=Nc2ccccc2N1`, which activation is on record?
A: -0.77% (inactive)

Q: With `CCOc1ncccc1C(=O)OCC(=O)c1c[nH]c2ccccc12` as the compound, how does the activation read?
A: 14.1% (inactive)

Q: With `Cc1ccc2cc(C)c(N3CCN(c4ccc(F)cc4)CC3)nc2c1` as the compound, how does the activation read?
A: 1.28% (inactive)

Q: With `O=C1Nc2ccccc2C1=NN=Cc1ccco1` as the compound, how does the activation read?
A: 0.51% (inactive)

Q: Which activation does the source give for `CCCOc1ccc(-c2c(C(=O)N/N=C/c3ccco3)nnn2-c2nonc2N)cc1` here?
A: 74.1% (active)
